Measurements: ChEMBL document CHEMBL1132279, “Axially chiral 1,7-naphthyridine-6-carboxamide derivatives as orally active tachykinin NK(1) receptor antagonists: synthesis, antagonistic activity, and effects on bladder functions” (J Med Chem, 1999)
Where “and” joins values, the source holds several entries; their conditions need not be identical. Identical values can stand only once.

Experiments:
[1] = target: Substance-P receptor (Homo sapiens, UniProt P25103); test: Tachykinin receptor 1 antagonistic activity as ability to inhibit [125I]BH-SP binding in human IM-9 cells (lymphoblast cells); assay type: cell-based
[2] = test system: Cavia porcellus; test: Shut down time of distension induced rhythmic bladder contractions in urethane anesthetized guinea pigs after a intravenous dose of 0.3 mg/kg of the compound; assay type: functional
Method in brief: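 Urethane-anesthetized guinea pigs; saline (39 °C) infused stepwise (0.2 mL) into the bladder via a dome needle until rhythmic isovolumetric contractions appeared. Compound in DMSO (0.05 mL/100 g) given iv at 0.3 mg/kg. Shutdown time (interval between contractions, 30 min cutoff) reported as mean ± SE, compared with the vehicle group mean by Dunnett's test.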

[3] = test system: Cavia porcellus; test: Inhibition of capsaicin-induced plasma extravasation in guinea pig trachea by peroral administration; assay type: functional; conditions: po, read-out: ID50 (the source's name)
Method in brief: (§1)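 Male Hartley guinea pigs (n = 5–8) under pentobarbital 35 mg/kg ip. Compound given iv 5 min, or orally 60 min, before iv capsaicin (150 µg/kg) plus Evans blue (20 mg/kg) in ethanol-saline 3:7. After 10 min, animals were perfused with saline and the trachea weighed.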

[4] = test system: Cavia porcellus; test: Effective dose that increased the bladder volume threshold of urethane anesthetized guinea pigs by 30%; assay type: functional
Method in brief: (§2)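 Urethane-anesthetized guinea pigs; bladder volume threshold read before dosing (mean of last two stable trials as control) and again 10 min after iv injection. Compound in 80% DMSO, 0.1 mL/100 g body weight. Effect given as % rise in volume threshold over predrug value; ED30 is the dose raising threshold by 30%, with 6–12 animals per dose and 95% confidence limits.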

[5] = test system: Cavia porcellus; test: In vivo inhibition of capsaicin-induced plasma extravasation in the trachea of guinea pigs after peroral administration; assay type: functional; conditions: po, read-out: ID50 (the source's name); method in brief: as §1
[6] = test system: Cavia porcellus; test: Increased bladder volume threshold in urethane anesthetized guinea pigs by 30%; assay type: functional; method in brief: as §2
[7] = test system: Cavia porcellus; test: In vivo inhibition of capsaicin-induced plasma extravasation in the trachea of guinea pigs after intravenous administration; assay type: functional; method in brief: as §1

Substance-P receptor, sequence (P25103 whole entry): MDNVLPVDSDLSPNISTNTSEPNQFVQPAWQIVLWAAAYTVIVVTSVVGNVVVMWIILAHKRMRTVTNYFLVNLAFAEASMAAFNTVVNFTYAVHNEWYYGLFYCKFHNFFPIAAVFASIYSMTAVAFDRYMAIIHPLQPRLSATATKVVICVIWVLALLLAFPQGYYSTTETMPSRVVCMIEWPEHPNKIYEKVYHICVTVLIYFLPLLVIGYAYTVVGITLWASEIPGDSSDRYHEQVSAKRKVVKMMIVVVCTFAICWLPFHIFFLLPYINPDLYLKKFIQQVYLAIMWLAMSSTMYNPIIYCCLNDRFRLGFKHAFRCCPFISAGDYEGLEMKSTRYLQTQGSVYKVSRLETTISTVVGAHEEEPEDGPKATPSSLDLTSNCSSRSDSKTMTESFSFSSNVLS

Structure (SMILES) | IC50 [1] | Shutdown time [2] | ED30 [4] | ED50 [5] | further results
Cc1ccc(-c2c3n(c(=O)c4ncccc24)CCN(Cc2cc(C(F)(F)F)cc(C(F)(F)F)c2)C3=O)cc1 | 2.3 nM |  |  |  | 
Cc1ccc(-c2c3n(c(=O)c4ncccc24)CCCN(Cc2cc(C(F)(F)F)cc(C(F)(F)F)c2)C3=O)cc1 | 0.85 nM | 10.1 min | 0.37 mg/kg |  | ED50 [3]: 0.073 mg/kg
Cc1ccc(-c2c3n(c(=O)c4ncccc24)CCCCN(Cc2cc(C(F)(F)F)cc(C(F)(F)F)c2)C3=O)cc1 [7-(3,5-BIS-TRIFLUOROMETHYL-BENZYL)-5-P-TOLYL-8,9,10,11-TETRAHYDRO-7H-1,7,11A-TRIAZA-CYCLOOCTA[B]NAPHTHALENE-6,12-DIONE (ATROPISOMERIC MIX)] |  |  | 0.066 mg/kg | 0.019 mg/kg | Shutdown time ([2]; 0.3 mg/kg): 7.4 min and 19.2 min and 15.7 min
Cc1ccc(-c2c(C(=O)N(C)Cc3cc(C(F)(F)F)cc(C(F)(F)F)c3)n(C)c(=O)c3ncccc23)cc1 [7-METHYL-8-OXO-5-P-TOLYL-7,8-DIHYDRO-[1,7]NAPHTHYRIDINE-6-CARBOXYLIC ACID (3,5-BIS-TRIFLUOROMETHYL-BENZYL)-METHYL-AMIDE (STRUCTURAL MIX)] |  |  |  | 0.11 mg/kg | Shutdown time ([2]; 0.3 mg/kg): 12.9 min [middle of 4 runs]; ED30 [6]: 0.1 mg/kg
Cc1ccc(-c2c3n(c(=O)c4ncccc24)CC[C@H](C)CN(Cc2cc(C(F)(F)F)cc(C(F)(F)F)c2)C3=O)cc1 (stereo in doubt; (aS,9S)-8b) [7-(3,5-BIS-TRIFLUOROMETHYL-BENZYL)-9-METHYL-5-P-TOLYL-8,9,10,11-TETRAHYDRO-7H-1,7,11A-TRIAZA-CYCLOOCTA[B]NAPHTHALENE-6,12-DIONE (ATROPISOMERIC MIX)] |  | 6.7 min |  |  | ED50 ([7]; Cavia porcellus, Plasma, iv, read-out: ID50 (the source's name)): > 0.3 mg/kg
Cc1ccc(-c2c3n(c(=O)c4ncccc24)CC[C@@H](C)CN(Cc2cc(C(F)(F)F)cc(C(F)(F)F)c2)C3=O)cc1 (stereo in doubt; (aR,9R)-8b) |  | 21.8 min | 0.051 mg/kg | 0.033 mg/kg | ID50 [7]: 0.0043 mg/kg
Cc1ccc(-c2c3n(c(=O)c4ncccc24)C[C@@H](C)CN(Cc2cc(C(F)(F)F)cc(C(F)(F)F)c2)C3=O)cc1 |  | 17.9 min | 0.16 mg/kg | 0.033 mg/kg | 
Cc1ccc(-c2c3n(c(=O)c4ncccc24)CCCCCN(Cc2cc(C(F)(F)F)cc(C(F)(F)F)c2)C3=O)cc1 | 1.8 nM | 17.1 min | 0.086 mg/kg | 0.04 mg/kg | 
Cc1ccc(-c2c3n(c(=O)c4ncccc24)CC[C@@H](C)CN(Cc2cc(C(F)(F)F)cc(C(F)(F)F)c2)C3=O)cc1 (stereo in doubt; (aS,9R)-8b) |  |  |  |  | ID50 [7]: 0.026 mg/kg
Cc1ccc(-c2c3n(c(=O)c4ncccc24)C[C@H](C)CN(Cc2cc(C(F)(F)F)cc(C(F)(F)F)c2)C3=O)cc1 | 9.5 nM | 5.9 min |  |  | 
